The source made the active and inactive calls. No cut-off for these calls is given here.
Tests used:
[1] = test system: Streptococcus intermedius; assay: Antimicrobial activity against Streptococcus intermedius NCTC 11324 assessed as biofilm formation at 0.10 to 0.25 ug/ml; format: functional, organism-based
Outline: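 Wild-type NCTC 11324 was grown overnight in TSB and inoculated into TSB with ampicillin (0.02 to 0.10 μg/ml), ciprofloxacin (0.10 to 0.28 μg/ml) or tetracycline (0.05 to 0.30 μg/ml), added at time zero. Wells held plastic coverslips and were incubated 12 h at 37°C in 5% CO2 aerobic air. Biofilm was measured as described previously. Experiments were done three times in three parallels.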

[2] = test system: Streptococcus intermedius; assay: Antimicrobial activity against Streptococcus intermedius NCTC 11324 biofilm assessed as biofilm bacterial count at 0.10 ug/ml (Rvb =402.9 +/- 26.88 10^5 CFU/ml); format: functional
[3] = test system: Streptococcus intermedius; assay: Antimicrobial activity against Streptococcus intermedius NCTC 11324 biofilm assessed as biofilm bacterial count at 0.15 ug/ml (Rvb =402.9 +/- 26.88 10^5 CFU/ml); format: functional
[4] = test system: Streptococcus intermedius; assay: Antimicrobial activity against Streptococcus intermedius NCTC 11324 biofilm assessed as biofilm bacterial count at 0.20 ug/ml (Rvb =402.9 +/- 26.88 10^5 CFU/ml); format: functional
[5] = test system: Streptococcus intermedius; assay: Antimicrobial activity against Streptococcus intermedius SI006 biofilm harboring luxS mutant gene assessed as biofilm bacterial count at 0.10 ug/ml (Rvb =310.8 +/- 17.10 10^5 CFU/ml); format: functional
[6] = test system: Streptococcus intermedius; assay: Antimicrobial activity against Streptococcus intermedius SI006 biofilm harboring luxS mutant gene assessed as biofilm bacterial count at 0.15 ug/ml (Rvb =310.8 +/- 17.10 10^5 CFU/ml); format: functional
[7] = test system: Streptococcus intermedius; assay: Antimicrobial activity against Streptococcus intermedius SI006 biofilm harboring luxS mutant gene assessed as biofilm bacterial count at 0.20 ug/ml (Rvb =310.8 +/- 17.10 10^5 CFU/ml); format: functional
[8] = test system: Streptococcus intermedius; assay: Antimicrobial activity against Streptococcus intermedius SI006 biofilm harboring luxS mutant gene assessed as biofilm bacterial count at 0.10 ug/ml in presence of 0.8 nM autoinducer 4,5-dihydroxy-2,3-pentanedione (Rvb =413.7 +/- 24.47 10^5 CFU/ml); format: functional
[9] = test system: Streptococcus intermedius; assay: Antimicrobial activity against Streptococcus intermedius SI006 biofilm harboring luxS mutant gene assessed as biofilm bacterial count at 0.20 ug/ml in presence of 0.8 nM autoinducer 4,5-dihydroxy-2,3-pentanedione (Rvb =413.7 +/- 24.47 10^5 CFU/ml); format: functional
[10] = test system: Streptococcus intermedius; assay: Antimicrobial activity against Streptococcus intermedius SI006 planktonic cells harboring luxS mutant gene assessed as bacterial count at 0.35 ug/ml in presence of 0.8 nM autoinducer 4,5-dihydroxy-2,3-pentanedione (Rvb =768.6 +/- 46.24 10^8 CFU/ml); format: functional
[11] = test system: Streptococcus intermedius; assay: Antimicrobial activity against Streptococcus intermedius NCTC 11324 assessed as growth inhibition at 0.5 ug/ml; format: functional
Outline: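 Broth microdilution MIC in ultra-low-binding 96-well plates, inoculum ≈4 × 10^5. Growth was read at 595 nm, and the MIC was taken as the lowest antibiotic concentration inhibiting growth.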

[12] = test system: Streptococcus intermedius; assay: Antimicrobial activity against Streptococcus intermedius NCTC 11324 planktonic cells assessed as bacterial count at 0.20 ug/ml (Rvb =756.9 +/- 62.98 10^8 CFU/ml); format: functional
Outline: (§1)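 Planktonic wild-type cells were inoculated at ≈4 × 10^5 CFU/ml in TSB in ultra-low-binding plates. Media were without or with ampicillin (0.02 to 0.14 μg/ml), ciprofloxacin (0.10 to 0.35 μg/ml) or tetracycline (0.03 to 0.20 μg/ml). After 12 h at 37°C in 5% CO2 aerobic air, CFU were counted, run in parallel with the BacTiter-Glo ATP assay. Experiments were done three times in two parallels.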

[13] = test system: Streptococcus intermedius; assay: Antimicrobial activity against Streptococcus intermedius NCTC 11324 planktonic cells assessed as bacterial count at 0.25 ug/ml (Rvb =756.9 +/- 62.98 10^8 CFU/ml); format: functional; outline: as §1
[14] = test system: Streptococcus intermedius; assay: Antimicrobial activity against Streptococcus intermedius NCTC 11324 planktonic cells assessed as bacterial count at 0.30 ug/ml (Rvb =756.9 +/- 62.98 10^8 CFU/ml); format: functional; outline: as §1
[15] = test system: Streptococcus intermedius; assay: Antimicrobial activity against Streptococcus intermedius NCTC 11324 planktonic cells assessed as bacterial count at 0.35 ug/ml (Rvb =756.9 +/- 62.98 10^8 CFU/ml); format: functional
[16] = test system: Streptococcus intermedius; assay: Antimicrobial activity against Streptococcus intermedius SI006 planktonic cells harboring luxS mutant gene assessed as bacterial count at 0.25 ug/ml (Rvb =708.1 +/- 47.64 10^8 CFU/ml); format: functional
[17] = test system: Streptococcus intermedius; assay: Antimicrobial activity against Streptococcus intermedius SI006 planktonic cells harboring luxS mutant gene assessed as bacterial count at 0.30 ug/ml (Rvb =708.1 +/- 47.64 10^8 CFU/ml); format: functional
[18] = test system: Streptococcus intermedius; assay: Antimicrobial activity against Streptococcus intermedius SI006 planktonic cells harboring luxS mutant gene assessed as bacterial count at 0.35 ug/ml (Rvb =708.1 +/- 47.64 10^8 CFU/ml); format: functional
[19] = test system: Streptococcus intermedius; assay: Antimicrobial activity against Streptococcus intermedius SI006 planktonic cells harboring luxS mutant gene assessed as bacterial count at 0.20 ug/ml in presence of 0.8 nM autoinducer 4,5-dihydroxy-2,3-pentanedione (Rvb =768.6 +/- 46.24 10^8 CFU/ml); format: functional
[20] = test system: Streptococcus intermedius; assay: Antimicrobial activity against Streptococcus intermedius SI006 planktonic cells harboring luxS mutant gene assessed as bacterial count at 0.25 ug/ml in presence of 0.8 nM autoinducer 4,5-dihydroxy-2,3-pentanedione (Rvb =768.6 +/- 46.24 10^8 CFU/ml); format: functional
[21] = test system: Streptococcus intermedius; assay: Antimicrobial activity against Streptococcus intermedius SI006 planktonic cells harboring luxS mutant gene assessed as bacterial count at 0.30 ug/ml in presence of 0.8 nM autoinducer 4,5-dihydroxy-2,3-pentanedione (Rvb =768.6 +/- 46.24 10^8 CFU/ml); format: functional

With `O=C(O)c1cn(C2CC2)c2cc(N3CCNCC3)c(F)cc2c1=O` [CIPROFLOXACIN] the Activity [1] was “inactive”, the CFU [2] was 768.1 ×10⁵ /ml and the CFU [3] was 663.8 ×10⁵ /ml. For the same molecule, the CFU [4] was 577.2 ×10⁵ /ml, the CFU [5] was 324.1 ×10⁵ /ml and the CFU [6] was 333 ×10⁵ /ml. The CFU [7] was 131 ×10⁵ /ml, the CFU [8] was 814.7 ×10⁵ /ml and the CFU [9] was 519.5 ×10⁵ /ml. For the same molecule, the CFU [10] was 2.3 ×10⁸ /ml, the Activity [11] was 0.5 µg/mL and the CFU [12] was 5.87 ×10⁸ /ml. The CFU [13] was 5.14 ×10⁸ /ml, the CFU [14] was 3.12 ×10⁸ /ml and the CFU [15] was 2.6 ×10⁸ /ml. It also gave a CFU [16] of 1.16 ×10⁸ /ml, a CFU [17] of 0.74 ×10⁸ /ml and a CFU [18] of 0.4 ×10⁸ /ml. The CFU [19] was 5.3 ×10⁸ /ml, the CFU [20] was 4.72 ×10⁸ /ml and the CFU [21] was 3.1 ×10⁸ /ml.
